In article PMC5392356 (Nature chemical biology, 2017):

Tests used:
VCB and Brd4^BD2 = VCB and Brd4^BD2 (Homo sapiens, UniProt O60885+P40337); assay: ITC, VCB titrated into PROTAC:BD complex; format: binding
Brd2 [1] = molecular target: T1, Brd2 (Homo sapiens, UniProt P25440); assay: Isobaric tagging; format: cell-based; conditions: HeLa cells, 24 h, proteomics
Brd4 [2] = molecular target: T2, Brd4 (Homo sapiens, UniProt O60885); assay: Isobaric tagging; format: cell-based; conditions: HeLa cells, AT1 1 µM, 24 h; 5,674 proteins quantified
Brd3 [3] = molecular target: T3, Brd3 (Homo sapiens, UniProt Q15059); assay: Isobaric tagging; format: cell-based; conditions: HeLa cells, 24 h, proteomics
Brd2 [4] = molecular target: T1, Brd2; assay: BET protein degradation in HeLa cells, Western blot; format: cell-based; conditions: 24 h
Outline: (§1)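 HeLa cells were kept in DMEM with 10% FBS, […], penicillin/streptomycin at 37 °C, 5% CO2. They were seeded in six-well plates and treated the next day. They were PBS-washed and lysed on ice in RIPA with protease inhibitors, Benzonase and 0.5 mM MgCl2, then sonicated and centrifuged. Protein was quantified by BCA. Immunoblots used Brd2, Brd3, Brd4 and β-actin antibodies with IRDye 800CW secondaries; band intensities were quantified on an Odyssey imager.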

Brd3 [5] = molecular target: T3, Brd3; assay: as above; format: cell-based; conditions: 24 h
Outline: as §1

Brd4 [6] = molecular target: T2, Brd4; assay: as above; format: cell-based; conditions: 24 h, 1–3 μM
Outline: as §1

[7] = ITC 25 °C, VCB into PROTAC:Brd4^BD2 vs VCB into PROTAC

Sequence of VCB and Brd4^BD2 (P40337 54-213, other chains not shown): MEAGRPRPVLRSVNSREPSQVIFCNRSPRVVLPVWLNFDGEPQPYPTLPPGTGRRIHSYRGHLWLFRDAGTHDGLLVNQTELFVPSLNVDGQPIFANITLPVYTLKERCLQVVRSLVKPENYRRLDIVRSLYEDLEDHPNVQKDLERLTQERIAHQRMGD
Sequence of VCB and Brd4^BD2 (Q15370 1-104, other chains not shown, further chain): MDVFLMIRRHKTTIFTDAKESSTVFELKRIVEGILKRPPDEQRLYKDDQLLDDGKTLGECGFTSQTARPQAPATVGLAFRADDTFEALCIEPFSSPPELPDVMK
Sequence of VCB and Brd4^BD2 (Q15369 17-112, other chains not shown, further chain): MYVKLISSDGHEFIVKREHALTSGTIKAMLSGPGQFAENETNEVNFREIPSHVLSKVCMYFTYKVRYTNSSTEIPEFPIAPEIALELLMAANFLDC
T3 sequence (Q15059 whole entry): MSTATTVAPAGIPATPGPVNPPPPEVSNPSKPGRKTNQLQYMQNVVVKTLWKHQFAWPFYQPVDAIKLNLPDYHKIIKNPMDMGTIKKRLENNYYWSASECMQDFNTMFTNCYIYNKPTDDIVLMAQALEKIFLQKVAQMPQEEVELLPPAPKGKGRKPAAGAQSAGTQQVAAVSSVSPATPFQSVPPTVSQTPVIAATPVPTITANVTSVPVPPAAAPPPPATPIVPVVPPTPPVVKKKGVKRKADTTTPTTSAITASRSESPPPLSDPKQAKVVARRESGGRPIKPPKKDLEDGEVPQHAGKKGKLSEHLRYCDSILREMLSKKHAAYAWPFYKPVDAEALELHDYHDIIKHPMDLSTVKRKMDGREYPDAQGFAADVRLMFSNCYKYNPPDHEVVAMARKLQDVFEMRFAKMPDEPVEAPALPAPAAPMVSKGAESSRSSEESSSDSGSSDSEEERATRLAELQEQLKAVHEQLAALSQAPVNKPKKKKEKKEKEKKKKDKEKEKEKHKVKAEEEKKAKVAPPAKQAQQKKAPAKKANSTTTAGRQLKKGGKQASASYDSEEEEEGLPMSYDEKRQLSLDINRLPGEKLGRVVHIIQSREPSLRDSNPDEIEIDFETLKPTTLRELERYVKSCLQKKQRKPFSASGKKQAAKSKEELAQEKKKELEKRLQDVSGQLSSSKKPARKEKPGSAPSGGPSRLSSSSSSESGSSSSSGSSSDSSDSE
T1 sequence (P25440 whole entry): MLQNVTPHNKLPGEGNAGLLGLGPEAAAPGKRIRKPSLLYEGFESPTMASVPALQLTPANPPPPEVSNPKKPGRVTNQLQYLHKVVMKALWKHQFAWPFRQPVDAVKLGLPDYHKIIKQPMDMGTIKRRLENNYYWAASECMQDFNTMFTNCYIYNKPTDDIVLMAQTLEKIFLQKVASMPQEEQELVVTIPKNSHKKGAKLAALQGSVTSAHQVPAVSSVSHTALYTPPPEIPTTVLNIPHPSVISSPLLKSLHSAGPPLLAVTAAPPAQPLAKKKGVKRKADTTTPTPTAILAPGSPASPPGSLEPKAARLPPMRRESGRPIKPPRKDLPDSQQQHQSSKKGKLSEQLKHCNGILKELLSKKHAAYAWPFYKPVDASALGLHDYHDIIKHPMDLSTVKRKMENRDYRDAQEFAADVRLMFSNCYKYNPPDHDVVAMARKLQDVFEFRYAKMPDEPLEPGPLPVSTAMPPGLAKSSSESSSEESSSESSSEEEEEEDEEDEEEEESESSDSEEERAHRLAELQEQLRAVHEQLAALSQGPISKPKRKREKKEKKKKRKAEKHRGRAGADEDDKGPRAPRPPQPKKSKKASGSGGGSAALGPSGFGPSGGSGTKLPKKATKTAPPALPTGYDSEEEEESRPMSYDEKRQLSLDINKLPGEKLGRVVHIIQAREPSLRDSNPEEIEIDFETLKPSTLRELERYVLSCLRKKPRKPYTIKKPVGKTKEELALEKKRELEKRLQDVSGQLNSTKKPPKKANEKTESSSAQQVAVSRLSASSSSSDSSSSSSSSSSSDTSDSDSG

ΔpKd (pKd ternary − pKd binary) (VCB and Brd4^BD2; [7]): 0.84 ± 0.07
α (cooperativity, Kd binary/Kd ternary) (VCB and Brd4^BD2; [7]): 7
ΔG (binary + ternary), stability of ternary complex (VCB and Brd4^BD2; ITC, Brd4^BD2): -20.2 ± 0.2 kcal/mol
effect on protein level of Brd2 (Brd2 [1]): no effect on protein levels
Brd4 protein level after treatment (depleted to) (Brd4 [2]): ~ 40%
effect on protein level of Brd3 (Brd3 [3]): no effect on protein levels
activity against Brd2 (protein level by immunoblot) (Brd2 [4]): negligible activity
activity against Brd3 (protein level by immunoblot) (Brd3 [5]): negligible activity
Brd4 protein level by immunoblot (Brd4 [6]): depletion of Brd4
SMILES: CC(=O)N[C@H](C(=O)N1C[C@H](O)C[C@H]1C(=O)NCc1ccc(-c2scnc2C)cc1)C(C)(C)SCCCCCCNC(=O)C[C@@H]1N=C(c2ccc(Cl)cc2)c2c(sc(C)c2C)-n2c(C)nnc21 [AT1, (2S,4R)-1-((R)-2-acetamido-3-((6-(2-((S)-4-(4-chlorophenyl)-2,3,9-trimethyl-6H-thieno[3,2-f][1,2,4]triazolo[4,3-a][1,4]diazepin-6-yl)acetamido)hexyl)thio)-3-methylbutanoyl)-4-hydroxy-N-(4-(4-methylthiazol-5-yl)benzyl)pyrrolidine-2-carboxamide]
